Measurements as given in ChEMBL document CHEMBL4007439, “Design, Synthesis, and Evaluation of a Novel Series of Oxadiazine Gamma Secretase Modulators for Familial Alzheimer's Disease” (J Med Chem, 2017).
Active and inactive are the calls of the source. The rule behind the calls is not given here.

How the values were obtained:
[1] = Modulation of gamma-secretase in human H4 cells expressing human APP751 assessed as inhibition of amyloid beta 42 production incubated overnight by sandwich ELISA; assay type: cell-based; settings: Homo sapiens
In short: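 Aβ42 EC50 in H4 cells overexpressing WT human APP751; each value is the average of n > 2 assays, each run in duplicate.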

[2] = test system: Mus musculus; assay: Reduction in amyloid beta 42 levels in mouse brain at 30 mg/kg, po measured at 6 hrs post dose by ELISA; assay type: functional
In short: (§1)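 Single oral dose of 30 mg/kg; brain (mouse, rat) and rat CSF Aβ42 and Aβ37 measured 6 h post-dose, expressed relative to vehicle; total and free brain drug levels and brain:plasma ratio taken at the same time.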

[3] = Unbound intrinsic clearance in rat hepatocytes; assay type: ADME, cell-based, Hepatocyte
[4] = Total drug level in mouse brain at 30 mg/kg, po measured at 6 hrs post dose; assay type: ADME, organism-based; settings: read-out: Drug uptake; in short: as §1
[5] = Ratio of drug level in brain to plasma in mouse at 30 mg/kg, po measured at 6 hrs post dose; assay type: ADME, organism-based; settings: read-out: BPR; in short: as §1
[6] = test system: Brain; assay: Unbound drug level in mouse brain at 30 mg/kg, po measured at 6 hrs post dose; assay type: ADME, organism-based; settings: in vivo; in short: as §1

COc1cc(C2=NOC[C@@H](COc3ccc(F)cc3C)N2)ccc1-n1cnc(C)c1
EC50 [1]: 2890 nM | Activity [2]: inactive

COc1cc(C2=NOC[C@H](COc3ccc(F)cc3C)N2)ccc1-c1ccnc(C)c1
EC50 [1]: 109 nM | Activity [2]: inactive

COc1nc(C2=NOC[C@H](c3cc4ccccc4s3)N2)ccc1-n1cnc(C)c1
EC50 [1]: 8 nM | CL free [3]: 430 mL/min/kg | concentration at 6 h [4]: 30.2 µM | Kp at 6 h [5]: 2.8 | inhibition in vivo at 30 mg/kg [2]: 34% | Drug uptake(free) [6]: 76 nM

COc1nc(C2=NOC[C@@H]3[C@H](Oc4ccc(F)cc4C)CCCN23)ccc1-c1ccnc(C)c1
EC50 [1]: 240 nM

COc1cc(C2=NOC[C@@H](COc3ccc(F)cc3C)N2)ccc1-c1ccnc(C)c1
EC50 [1]: 6450 nM | Activity [2]: inactive

COc1cc(C2=NOC[C@H](COc3ccc(Cl)cc3C(F)(F)F)N2)ccc1-n1cnc(C)c1
EC50 [1]: 109 nM | Activity [2]: inactive
